Laboratory results as given in ChEMBL document CHEMBL5131563, “Accelerated Identification of Cell Active KRAS Inhibitory Macrocyclic Peptides using Mixture Libraries and Automated Ligand Identification System (ALIS) Technology” (J Med Chem, 2022).
*1 amine or outer side, *2 acyl side, *3 side chain or, on linkers, in order; H or OH if unused. Where a SMILES comes first, the peptide text is derived from it. Bridges are numbered along the chain shown (N, C = ends). [ ]: non-standard residue; d: D form. X1 = O=C([C@@H]1[C@H](c2ccccc2)CCN1[*:1])[*:2]; Ala(4-thiazolyl) = N[C@@H](Cc1cscn1)C(=O)O; Bip = N[C@@H](Cc1ccc(-c2ccccc2)cc1)C(=O)O; Dip = N[C@H](C(=O)O)C(c1ccccc1)c1ccccc1; Ala(cPent) = N[C@@H](CC1CCCC1)C(=O)O; hPhe = N[C@@H](CCc1ccccc1)C(=O)O; Cha = N[C@@H](CC1CCCCC1)C(=O)O; hLeu = CC(C)CC[C@H](N)C(=O)O; Nle = CCCC[C@H](N)C(=O)O; Dab = NCC[C@H](N)C(=O)O; Nva = CCC[C@H](N)C(=O)O

Tests used:
[1] = biological target: T1, GTPase KRas (Homo sapiens, UniProt P01116, G12D); assay: Inhibition of KRAS in human ASPC1 cells harboring KRAS G12D mutant assessed as inhibition of ERK phosphorylation incubated for 18 hrs by AlphaScreen-based […] assay; type: cell-based
T1 sequence (P01116 whole entry G12D): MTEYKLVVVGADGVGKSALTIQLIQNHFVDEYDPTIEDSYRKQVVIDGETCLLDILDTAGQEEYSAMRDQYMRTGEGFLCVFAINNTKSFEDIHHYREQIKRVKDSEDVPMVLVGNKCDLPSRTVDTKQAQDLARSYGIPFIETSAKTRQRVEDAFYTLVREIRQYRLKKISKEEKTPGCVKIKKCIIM
How it was run: (§1)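 AsPC-1 cells (KRAS G12D) were seeded at 15 000 cells/well in phenol-red-free RPMI with 10% FBS and 25 mM HEPES, then incubated overnight at 37 °C and 5% CO2. Medium was switched to serum-free before dosing. Cells were given a dose–response titration for 2 or 18 h at 37 °C, washed and lysed with protease inhibitors. Phospho-ERK and total ERK were read by AlphaScreen SureFire multiplex, using the pERK/total ERK ratio. Curves were fit with a 4-parameter logistic.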

[2] = biological target: T1, GTPase KRas; assay: Inhibition of KRAS in human ASPC1 cells harboring KRAS G12D mutant assessed as inhibition of ERK phosphorylation incubated for 2 hrs by AlphaScreen-based […] assay; type: cell-based; how it was run: as §1
[3] = biological target: T1, GTPase KRas; assay: Inhibition of recombinant biotinylated KRAS G12D mutant (unknown origin) assessed as inhibition of SOS-catalyzed nucleotide exchange preincubated for 60 mins followed by addition of human SOS protein and unlabeled GTP and measured after 60 mins by TR-FRET analysis
How it was run: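 Biotinylated KRAS G12D was treated in EDTA buffer (1 h, RT), then loaded at 90 nM with 900 nM Bodipy-GDP and 15 nM Tb-streptavidin in Mg2+ buffer, HEPES pH 7.5 (6 h, RT). It was used at 1.5 nM assay solution with a 10-point, 3-fold DMSO compound series for 60 min at RT. A solution of 120 nM human SOS plus GTP was added for 60 min. The read-out was TR-FRET at 520/495 nm, normalized to DMSO and saturating-inhibitor controls, with a 4-parameter fit.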

[4] = Stability in human HeLa cell homogenate assessed as half life by LC-MS/MS analysis; type: ADME, cell-based
How it was run: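 HeLa cells suspended at 1 × 10^6 cells/mL, probe-sonicated on ice until homogeneous, stored frozen at –20 °C. Peptides incubated with homogenate (1 × 10^6 cells/mL equivalent); peptide loss over time quantified by LC-MS/MS to derive t1/2.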

## CC[C@H](C)[C@@H]1NC(=O)[C@H](Cc2ccc(-c3ccccc3)cc2)NC(=O)[C@H](CC(C)C)NC(=O)[C@@H]2[C@H](c3ccccc3)CCN2C(=O)[C@@H](NC(=O)[C@H](CCCNC(=N)N)NC(=O)[C@H](CCCNC(=N)N)NC(C)=O)CSSC[C@@H](C(=O)N[C@@H](CCCNC(=N)N)C(=O)N[C@@H](CCCNC(=N)N)C(N)=O)NC(=O)[C@H](C(C)C)NC(=O)[C@@H]2CCCN2C(=O)[C@H](CC(=O)O)NC(=O)[C@H](Cc2ccc(O)cc2)NC(=O)[C@H](CO)NC(=O)[C@H](C)NC1=O (Ac-RRC[X1]L[Bip]IASYDPVCRR-NH2; disulfide 3-14)
[1]
  IC50: 3.9 µM
[2]
  IC50: 3.8 µM
[3]
  IC50: < 0.001 µM
[4]
  half-life: > 372 min

## CCC[C@@H]1NC(=O)[C@H](Cc2ccc(O)cc2)NC(=O)[C@H](CC(C)C)NC(=O)[C@@H]2CCCN2C(=O)[C@@H](NC(=O)[C@H](CCCNC(=N)N)NC(=O)[C@H](CCCNC(=N)N)NC(C)=O)CSSC[C@@H](C(=O)N[C@@H](CCCNC(=N)N)C(=O)N[C@@H](CCCNC(=N)N)C(N)=O)NC(=O)[C@H](C(C)C)NC(=O)[C@@H]2CCCN2C(=O)[C@H](CC(=O)O)NC(=O)[C@H](Cc2ccc(O)cc2)NC(=O)[C@H](CO)NC1=O (Ac-RRCPLY[Nva]SYDPVCRR-NH2; disulfide 3-13)
[3]
  IC50: > 11.1 µM
[4]
  half-life: 19 min

## CC(=O)N[C@@H](CCCNC(=N)N)C(=O)N[C@@H](CCCNC(=N)N)C(=O)N[C@H]1CSSC[C@@H](C(=O)N[C@@H](CCCNC(=N)N)C(=O)N[C@@H](CCCNC(=N)N)C(N)=O)NC(=O)[C@H](C(C)C)NC(=O)[C@@H]2CCCN2C(=O)[C@H](CC(=O)O)NC(=O)[C@H](Cc2ccc(O)cc2)NC(=O)[C@H](CO)NC(=O)[C@H](CC2CCCC2)NC(=O)[C@H](CCc2ccccc2)NC(=O)[C@H](CC(C)C)NC(=O)[C@@H]2CCCN2C1=O (Ac-RRCPL[hPhe][Ala(cPent)]SYDPVCRR-NH2; disulfide 3-13)
[3]
  IC50: > 11.1 µM
[4]
  half-life: 16 min

## CC(=O)N[C@@H](CCCNC(=N)N)C(=O)N[C@@H](CCCNC(=N)N)C(=O)N[C@H]1CSSC[C@@H](C(=O)N[C@@H](CCCNC(=N)N)C(=O)N[C@@H](CCCNC(=N)N)C(N)=O)NC(=O)[C@H](C(C)C)NC(=O)[C@@H]2CCCN2C(=O)[C@H](CC(=O)O)NC(=O)[C@H](Cc2ccc(O)cc2)NC(=O)[C@H](CO)NC(=O)[C@H](CC2CCCC2)NC(=O)[C@H](Cc2ccc(O)cc2)NC(=O)[C@H](CC(C)C)NC(=O)[C@@H]2CCCN2C1=O (Ac-RRCPLY[Ala(cPent)]SYDPVCRR-NH2; disulfide 3-13)
[3]
  IC50: > 11.1 µM
[4]
  half-life: 23 min

## CC[C@H](C)[C@@H]1NC(=O)[C@H](Cc2ccc(O)cc2)NC(=O)[C@H](CC(C)C)NC(=O)[C@@H]2CCCN2C(=O)[C@@H](NC(=O)[C@H](CCCNC(=N)N)NC(=O)[C@H](CCCNC(=N)N)NC(C)=O)CSSC[C@@H](C(=O)N[C@@H](CCCNC(=N)N)C(=O)N[C@@H](CCCNC(=N)N)C(N)=O)NC(=O)[C@H](C(C)C)NC(=O)[C@@H]2CCCN2C(=O)[C@H](CC(=O)O)NC(=O)[C@H](Cc2ccc(O)cc2)NC(=O)[C@H](Cc2cscn2)NC1=O (Ac-RRCPLYI[Ala(4-thiazolyl)]YDPVCRR-NH2; disulfide 3-13)
[3]
  IC50: 2.27 µM
[4]
  half-life: 22 min

## CC[C@H](C)[C@@H]1NC(=O)[C@H](Cc2ccc(O)cc2)NC(=O)[C@H](CC(C)C)NC(=O)[C@@H]2CCCN2C(=O)[C@@H](NC(=O)[C@H](CCCNC(=N)N)NC(=O)[C@H](CCCNC(=N)N)NC(C)=O)CSSC[C@@H](C(=O)N[C@@H](CCCNC(=N)N)C(=O)N[C@@H](CCCNC(=N)N)C(N)=O)NC(=O)[C@H](C(C)C)NC(=O)[C@@H]2CCCN2C(=O)[C@H](CC(=O)O)NC(=O)[C@H](Cc2ccc(O)cc2)NC(=O)[C@H](CO)NC1=O (Ac-RRCPLYISYDPVCRR-NH2; disulfide 3-13)
[3]
  IC50: 0.054 µM
[4]
  half-life: 23 min

## CC[C@H](C)[C@@H]1NC(=O)[C@H](Cc2ccc(O)cc2)NC(=O)[C@H](CC(C)C)NC(=O)[C@@H]2CCCN2C(=O)[C@@H](NC(=O)[C@H](CCCNC(=N)N)NC(=O)[C@H](CCCNC(=N)N)NC(C)=O)CSSC[C@@H](C(=O)N[C@@H](CCCNC(=N)N)C(=O)N[C@@H](CCCNC(=N)N)C(N)=O)NC(=O)[C@H](C(C)C)NC(=O)[C@@H]2CCCN2C(=O)[C@H](CC(=O)O)NC(=O)[C@H](C(c2ccccc2)c2ccccc2)NC(=O)[C@H](CO)NC1=O
[3]
  IC50: 0.251 µM
[4]
  half-life: 30 min

## CCCC[C@@H]1NC(=O)[C@H]([C@@H](C)CC)NC(=O)[C@H](Cc2ccc(O)cc2)NC(=O)[C@H](CC(C)C)NC(=O)[C@@H]2CCCN2C(=O)[C@@H](NC(=O)[C@H](CCCNC(=N)N)NC(=O)[C@H](CCCNC(=N)N)NC(C)=O)CSSC[C@@H](C(=O)N[C@@H](CCCNC(=N)N)C(=O)N[C@@H](CCCNC(=N)N)C(N)=O)NC(=O)[C@H](C(C)C)NC(=O)[C@@H]2CCCN2C(=O)[C@H](CC(=O)O)NC(=O)[C@H](Cc2ccc(O)cc2)NC1=O (Ac-RRCPLYI[Nle]YDPVCRR-NH2; disulfide 3-13)
[3]
  IC50: > 11.1 µM
[4]
  half-life: 25 min

## CCC[C@@H]1NC(=O)[C@H](Cc2ccc(-c3ccccc3)cc2)NC(=O)[C@H](CC(C)C)NC(=O)[C@@H]2CCCN2C(=O)[C@@H](NC(=O)[C@H](CCCNC(=N)N)NC(=O)[C@H](CCCNC(=N)N)NC(C)=O)CSSC[C@@H](C(=O)N[C@@H](CCCNC(=N)N)C(=O)N[C@@H](CCCNC(=N)N)C(N)=O)NC(=O)[C@H](C(C)C)NC(=O)[C@@H]2CCCN2C(=O)[C@H](CC(=O)O)NC(=O)[C@H](Cc2ccc(O)cc2)NC(=O)[C@H](CO)NC1=O (Ac-RRCPL[Bip][Nva]SYDPVCRR-NH2; disulfide 3-13)
[3]
  IC50: 0.604 µM
[4]
  half-life: 26 min

## CC(=O)N[C@@H](CCCNC(=N)N)C(=O)N[C@@H](CCCNC(=N)N)C(=O)N[C@H]1CSSC[C@@H](C(=O)N[C@@H](CCCNC(=N)N)C(=O)N[C@@H](CCCNC(=N)N)C(N)=O)NC(=O)[C@H](C(C)C)NC(=O)[C@@H]2CCCN2C(=O)[C@H](CC(=O)O)NC(=O)[C@H](Cc2ccc(O)cc2)NC(=O)[C@H](CO)NC(=O)[C@H](CCC(C)C)NC(=O)[C@H](Cc2ccc(O)cc2)NC(=O)[C@H](CC(C)C)NC(=O)[C@@H]2CCCN2C1=O (Ac-RRCPLY[hLeu]SYDPVCRR-NH2; disulfide 3-13)
[3]
  IC50: > 11.1 µM
[4]
  half-life: 28 min

## CC(=O)N[C@@H](CCCNC(=N)N)C(=O)N[C@@H](CCCNC(=N)N)C(=O)N[C@H]1CSSC[C@@H](C(=O)N[C@@H](CCCNC(=N)N)C(=O)N[C@@H](CCCNC(=N)N)C(N)=O)NC(=O)[C@H](C(C)C)NC(=O)[C@@H]2CCCN2C(=O)[C@H](CC(=O)O)NC(=O)[C@H](Cc2ccc(O)cc2)NC(=O)[C@H](CO)NC(=O)[C@H](CC2CCCC2)NC(=O)[C@H](CC2CCCCC2)NC(=O)[C@H](CC(C)C)NC(=O)[C@@H]2CCCN2C1=O (Ac-RRCPL[Cha][Ala(cPent)]SYDPVCRR-NH2; disulfide 3-13)
[3]
  IC50: > 11.1 µM
[4]
  half-life: 21 min

## CC[C@H](C)[C@@H]1NC(=O)[C@H](Cc2ccc(O)cc2)NC(=O)[C@H](CC(C)C)NC(=O)[C@@H]2CCCN2C(=O)[C@@H](NC(=O)[C@H](CCCNC(=N)N)NC(=O)[C@H](CCCNC(=N)N)NC(C)=O)CSSC[C@@H](C(=O)N[C@@H](CCCNC(=N)N)C(=O)N[C@@H](CCCNC(=N)N)C(N)=O)NC(=O)[C@H](C(C)C)NC(=O)[C@@H]2CCCN2C(=O)[C@H](CC(=O)O)NC(=O)[C@H](CC2CCCCC2)NC(=O)[C@H](CO)NC1=O
[3]
  IC50: 1.47 µM
[4]
  half-life: 15 min

## CC(=O)N[C@@H](CCCNC(=N)N)C(=O)N[C@@H](CCCNC(=N)N)C(=O)N[C@H]1CSSC[C@@H](C(=O)N[C@@H](CCCNC(=N)N)C(=O)N[C@@H](CCCNC(=N)N)C(N)=O)NC(=O)[C@H](C(C)C)NC(=O)[C@@H]2CCCN2C(=O)[C@H](CC(=O)O)NC(=O)[C@H](Cc2ccc(O)cc2)NC(=O)[C@H](CO)NC(=O)[C@H](CCC(C)C)NC(=O)[C@H](CCc2ccccc2)NC(=O)[C@H](CC(C)C)NC(=O)[C@@H]2CCCN2C1=O (Ac-RRCPL[hPhe][hLeu]SYDPVCRR-NH2; disulfide 3-13)
[3]
  IC50: > 11.1 µM
[4]
  half-life: 14 min

## CC[C@H](C)[C@@H]1NC(=O)[C@H](Cc2ccc(O)cc2)NC(=O)[C@H](CC(C)C)NC(=O)[C@@H]2CCCN2C(=O)[C@@H](NC(=O)[C@H](CCCNC(=N)N)NC(=O)[C@H](CCCNC(=N)N)NC(C)=O)CSSC[C@@H](C(=O)N[C@@H](CCCNC(=N)N)C(=O)N[C@@H](CCCNC(=N)N)C(N)=O)NC(=O)[C@H](C(C)C)NC(=O)[C@@H]2CCCN2C(=O)[C@H](CC(=O)O)NC(=O)[C@H](C(c2ccccc2)c2ccccc2)NC(=O)[C@H](CCN)NC1=O (Ac-RRCPLYI[Dab][Dip]DPVCRR-NH2; disulfide 3-13)
[3]
  IC50: > 11.1 µM
[4]
  half-life: 34 min

## CC(=O)N[C@@H](CCCNC(=N)N)C(=O)N[C@@H](CCCNC(=N)N)C(=O)N[C@H]1CSSC[C@@H](C(=O)N[C@@H](CCCNC(=N)N)C(=O)N[C@@H](CCCNC(=N)N)C(N)=O)NC(=O)[C@H](C(C)C)NC(=O)[C@@H]2CCCN2C(=O)[C@H](CC(=O)O)NC(=O)[C@H](Cc2ccc(O)cc2)NC(=O)[C@H](CO)NC(=O)[C@H](CCC(C)C)NC(=O)[C@H](Cc2ccc(-c3ccccc3)cc2)NC(=O)[C@H](CC(C)C)NC(=O)[C@@H]2CCCN2C1=O (Ac-RRCPL[Bip][hLeu]SYDPVCRR-NH2; disulfide 3-13)
[3]
  IC50: > 11.1 µM
[4]
  half-life: 17 min
